Among the data in ChEMBL document CHEMBL1150160, “New scalarane class sesterterpenes from an Indonesian sponge, Phyllospongia sp” (2002) are inhibition values, retold here.

In general, inhibition refers to the drop in the measured response relative to a control, in per cent.

Structures are written as SMILES.

This test concerns KB. Kind of test: Cytotoxicity against human KB cells at 10 ug/mL. The test is classed as functional. In outline:
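KB cell growth was measured in the presence of test material at 10 μg/mL. Values are given as percent inhibition of growth.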
The compound `CO[C@](C(=O)O[C@H]1C[C@H]2[C@]3(C)CC[C@H]4C(C)(C)CCC[C@]4(C)[C@H]3C[C@H](OC(C)=O)[C@]2(C)[C@@H](C=O)[C@@H]1C(C)=O)(c1ccccc1)C(F)(F)F` displayed an inhibition at 10 µg/mL of 30%.

Regarding `CC(=O)O[C@H]1C[C@@H]2[C@@]3(C)CCCC(C)(C)[C@@H]3CC[C@@]2(C)[C@@H]2C[C@H](O)[C@@H]3[C@H]([C@H](O)O[C@H]3C)[C@@]12C`, testing at 10 µg/mL gave an inhibition of 30%.

In turn, `CO[C@@H]1O[C@@H](C)[C@H]2[C@H]1[C@@]1(C)[C@@H](OC(C)=O)C[C@@H]3[C@@]4(C)CCCC(C)(C)[C@@H]4CC[C@@]3(C)[C@@H]1C[C@@H]2O` registered an inhibition at 10 µg/mL of 30%.

`CC[C@@]1(C)CCC[C@]2(C)[C@H]3C[C@H](OC(C)=O)[C@]4(C)[C@H]5[C@@H](OC)O[C@@H](C)[C@@H]5[C@@H](O)C[C@H]4[C@]3(C)CC[C@@H]12` came in with an inhibition at 10 µg/mL of 30%.

For the compound `CC(=O)O[C@H]1C[C@H]2[C@@](C)(CC[C@H]3C(C)(C)CCC[C@]23C)[C@@H]2C[C@H](O)[C@@H](C(C)=O)C[C@]21C`, at 10 µg/mL the inhibition was 30%.

`CC[C@@]1(C)CCC[C@]2(C)[C@H]3C[C@H](OC(C)=O)[C@]4(C)C[C@H](C(C)=O)[C@@H](O)C[C@H]4[C@]3(C)CC[C@@H]12`: the inhibition at 10 µg/mL was 30%.

Compound `CC(=O)O[C@H]1C[C@H]2[C@]3(C)CC[C@H]4C(C)(C)CCC[C@]4(C)[C@H]3C[C@H](OC(C)=O)[C@]2(C)[C@@H](C=O)[C@@H]1C(C)=O` came in with an inhibition at 10 µg/mL of 30%.

`CO[C@H]1O[C@@H](C)[C@H]2[C@H]1[C@@]1(C)[C@@H](OC(C)=O)C[C@@H]3[C@@]4(C)CCCC(C)(C)[C@@H]4CC[C@@]3(C)[C@@H]1C[C@@H]2O` came in with an inhibition at 10 µg/mL of 30%.

Compound `CC[C@@]1(C)CCC[C@]2(C)[C@H]3C[C@H](OC(C)=O)[C@]4(C)[C@@H](C=O)[C@H](C(C)=O)[C@@H](O)C[C@H]4[C@]3(C)CC[C@@H]12` had an inhibition at 10 µg/mL of 30%.

Take `CC[C@@]1(C)CCC[C@]2(C)[C@H]3C[C@H](OC(C)=O)[C@]4(C)[C@@H]5[C@H]([C@H](C)O[C@H]5O)[C@@H](O)C[C@H]4[C@]3(C)CC[C@@H]12`: at 10 µg/mL the inhibition was 30%.

For the compound `CO[C@@H]1O[C@](C)(OC)[C@H]2[C@H]1[C@@]1(C)[C@@H](OC(C)=O)C[C@@H]3[C@@]4(C)CCCC(C)(C)[C@@H]4CC[C@@]3(C)[C@@H]1C[C@@H]2O`, at 10 µg/mL the inhibition was 30%.

`CO[C@@](C(=O)O[C@H]1C[C@H]2[C@]3(C)CC[C@H]4C(C)(C)CCC[C@]4(C)[C@H]3C[C@H](OC(C)=O)[C@]2(C)[C@@H](C=O)[C@@H]1C(C)=O)(c1ccccc1)C(F)(F)F` registered an inhibition at 10 µg/mL of 30%.

As for `CC(=O)O[C@@H]1O[C@@H](C)[C@H]2[C@H]1[C@@]1(C)[C@@H](OC(C)=O)C[C@@H]3[C@@]4(C)CCCC(C)(C)[C@@H]4CC[C@@]3(C)[C@@H]1C[C@@H]2OC(C)=O`, the inhibition at 10 µg/mL stood at 30%.

Turning to `CC[C@@]1(C)CCC[C@]2(C)[C@H]3C[C@H](OC(C)=O)[C@]4(C)[C@H]5[C@H](OC)O[C@@H](C)[C@@H]5[C@@H](O)C[C@H]4[C@]3(C)CC[C@@H]12`, at 10 µg/mL the inhibition was 30%.

`CC(=O)O[C@H]1C[C@@H]2[C@@]3(C)CCCC(C)(C)[C@@H]3CC[C@@]2(C)[C@@H]2C[C@H](O)[C@@H](C(C)=O)[C@H](C=O)[C@@]12C` yielded an inhibition at 10 µg/mL of 30%.

`CC(=O)O[C@H]1C[C@@H]2[C@@]3(C)CCCC(C)(C)[C@@H]3CC[C@@]2(C)[C@@H]2C[C@H](O)[C@@H](C(C)=O)[C@H](O)[C@@]12C` returned an inhibition at 10 µg/mL of 30%.
